Assay results as given in ChEMBL document CHEMBL1649142, “Relationship between susceptibility to daptomycin in vitro and activity in vivo in a rabbit model of aortic valve endocarditis” (Antimicrob Agents Chemother, 2009).
In brackets after ≈: the same amount, converted by molar mass.

Columns and labels:
[1] = tested on: Staphylococcus aureus; assay: Antimicrobial activity against rifampin-susceptible Staphylococcus aureus A by Etest
[2] = tested on: Staphylococcus aureus; assay: Antimicrobial activity against Staphylococcus aureus B2.0 infected in New Zealand rabbit aortic valve endocarditis model assessed as bacterial count in spleen at 12 mg/kg/day, iv for 4 days (reference value: 5.4+/-0.2 log10 CFU/g); assay type: functional
[3] = AUC in human at 6 mg/kg, iv by HPLC; assay type: ADME, organism-based; design: dose 6 mg/kg, route intravenous; conditions: plasma
[4] = tested on: Staphylococcus aureus; assay: Antimicrobial activity against Staphylococcus aureus A0.5 infected in New Zealand rabbit aortic valve endocarditis model assessed as bacterial count in spleen at 18 mg/kg/day, iv for 4 days (reference value: 6.1+/-0.2 log10 CFU/g); assay type: functional
[5] = tested on: Staphylococcus aureus; assay: Antimicrobial activity against Staphylococcus aureus A0.5 infected in New Zealand rabbit aortic valve endocarditis model assessed as bacterial count in endocardial vegetation at 12 mg/kg/day, iv for 4 days (reference value: 6.9+/-0.7 log10 CFU/g); assay type: functional
[6] = tested on: Staphylococcus aureus; assay: Antimicrobial activity against Staphylococcus aureus B2.0 infected in New Zealand rabbit aortic valve endocarditis model assessed as bacterial count in endocardial vegetation at 12 mg/kg/day, iv for 4 days (reference value: 7.3+/-1.0 log10 CFU/g); assay type: functional, Aorta
[7] = tested on: Staphylococcus aureus; assay: Antimicrobial activity against Staphylococcus aureus A0.5/B2.0 infected in New Zealand rabbit dual-infection aortic valve endocarditis model assessed as bacterial count in endocardial vegetation at 12 mg/kg/day, iv for 4 days (reference value: 7.8+/-0.4 log10 CFU/g); assay type: functional, Aorta
[8] = tested on: Staphylococcus aureus; assay: Antimicrobial activity against Staphylococcus aureus A0.5/B2.0 infected in New Zealand rabbit dual-infection aortic valve endocarditis model assessed as bacterial count of strain B2.0 in endocardial vegetation at 12 mg/kg/day, iv for 4 days (reference value: 320 log10 CFU); assay type: functional, Aorta
[9] = tested on: Staphylococcus aureus; assay: Antimicrobial activity against Staphylococcus aureus A0.5/B2.0 infected in New Zealand rabbit dual-infection aortic valve endocarditis model assessed as bacterial count in kidney at 12 mg/kg/day, iv for 4 days (reference value: 6.3+/-1.0 log10 CFU/g); assay type: functional
[10] = AUC in New Zealand rabbit at 12 mg/kg/day, iv for 4 days by HPLC; assay type: ADME, organism-based, Oryctolagus cuniculus; design: route intravenous; conditions: plasma
[11] = tested on: Staphylococcus aureus; assay: Antimicrobial activity against rifampin-resistant Staphylococcus aureus B; assay type: functional
[12] = Half life in New Zealand rabbit at 12 mg/kg/day, iv […] by HPLC; assay type: ADME, organism-based, Oryctolagus cuniculus; design: route intravenous; conditions: in vivo
In short: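 Uninfected New Zealand White rabbits (n = 3 per group) were dosed once by IV bolus. Plasma was collected at 0.25, 0.5, 1, 2, 4 and 6 h and measured by validated HPLC. Half-life was obtained by noncompartmental analysis, with kel taken from the slope of the terminal log concentration-time curve.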

[13] = tested on: Staphylococcus aureus; assay: Antimicrobial activity against Staphylococcus aureus A0.5/B2.0 infected in New Zealand rabbit dual-infection aortic valve endocarditis model assessed as bacterial count of strain A0.5 in endocardial vegetation at 12 mg/kg/day, iv for 4 days (reference value: 280 log10 CFU); assay type: functional, Aorta
[14] = tested on: Staphylococcus aureus; assay: Antimicrobial activity against rifampin-susceptible Staphylococcus aureus A by broth dilution method
[15] = tested on: Staphylococcus aureus; assay: Antimicrobial activity against Staphylococcus aureus A0.5/B2.0 infected in New Zealand rabbit dual-infection aortic valve endocarditis model assessed as bacterial count in spleen at 12 mg/kg/day, iv for 4 days (reference value: 6.0+/-0.3 log10 CFU/g); assay type: functional
[16] = AUC in New Zealand rabbit at 18 mg/kg/day, iv for 4 days by HPLC; assay type: ADME, organism-based, Oryctolagus cuniculus; design: route intravenous; conditions: plasma
[17] = tested on: Staphylococcus aureus; assay: Antimicrobial activity against Staphylococcus aureus A0.5 infected in New Zealand rabbit aortic valve endocarditis model assessed as bacterial count in spleen at 18 mg/kg/day, iv for 4 days (reference value: 5.7+/-0.7 log10 CFU/g); assay type: functional
[18] = tested on: Staphylococcus aureus; assay: Antimicrobial activity against Staphylococcus aureus A0.5/B2.0 infected in New Zealand rabbit dual-infection aortic valve endocarditis model assessed as bacterial count of strain B2.0 in spleen at 12 mg/kg/day, iv for 4 days (reference value: 627 log10 CFU); assay type: functional
[19] = tested on: Staphylococcus aureus; assay: Antimicrobial activity against Staphylococcus aureus A0.5 infected in New Zealand rabbit aortic valve endocarditis model assessed as bacterial count in endocardial vegetation at 18 mg/kg/day, iv for 4 days (reference value: 6.9+/-0.7 log10 CFU/g); assay type: functional
[20] = tested on: Staphylococcus aureus; assay: Antimicrobial activity against Staphylococcus aureus A0.5/B2.0 infected in New Zealand rabbit dual-infection aortic valve endocarditis model assessed as bacterial count of strain A0.5 in spleen at 12 mg/kg/day, iv for 4 days (reference value: 333 log10 CFU); assay type: functional
[21] = tested on: Staphylococcus aureus; assay: Antimicrobial activity against Staphylococcus aureus B2.0 infected in New Zealand rabbit aortic valve endocarditis model assessed as bacterial count in spleen at 18 mg/kg/day, iv for 4 days (reference value: 5.4+/-0.2 log10 CFU/g); assay type: functional
[22] = tested on: Staphylococcus aureus; assay: Antimicrobial activity against Staphylococcus aureus B2.0 infected in New Zealand rabbit aortic valve endocarditis model assessed as bacterial count in kidney at 18 mg/kg/day, iv for 4 days (reference value: 5.1+/-0.6 log10 CFU/g); assay type: functional
[23] = Cmax in New Zealand rabbit at 18 mg/kg/day, iv […] measured after 15 mins […] by HPLC; assay type: ADME, organism-based, Oryctolagus cuniculus; design: dose 18 mg/kg/day, route intravenous; conditions: in vivo
In short: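 A single IV bolus (1 to 2 min, marginal ear vein) was given to healthy New Zealand White rabbits, three per group. Plasma was drawn from 0.25 to 6 h and assayed by validated HPLC. The reported value is the mean plasma concentration 15 min after the end of infusion, not a multi-day steady-state peak.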

[24] = tested on: Staphylococcus aureus; assay: Antimicrobial activity against Staphylococcus aureus B2.0 infected in New Zealand rabbit aortic valve endocarditis model assessed as bacterial count in kidney at 12 mg/kg/day, iv for 4 days (reference value: 5.1+/-0.6 log10 CFU/g); assay type: functional
[25] = tested on: Staphylococcus aureus; assay: Antimicrobial activity against Staphylococcus aureus A0.5 infected in New Zealand rabbit aortic valve endocarditis model assessed as bacterial count in spleen at 12 mg/kg/day, iv for 4 days (reference value: 6.1+/-0.2 log10 CFU/g); assay type: functional
[26] = tested on: Staphylococcus aureus; assay: Antimicrobial activity against Staphylococcus aureus A0.5 infected in New Zealand rabbit aortic valve endocarditis model assessed as bacterial count in spleen at 12 mg/kg/day, iv for 4 days (reference value: 5.7+/-0.7 log10 CFU/g); assay type: functional
[27] = tested on: Staphylococcus aureus; assay: Antimicrobial activity against Staphylococcus aureus B2.0 infected in New Zealand rabbit aortic valve endocarditis model assessed as bacterial count in endocardial vegetation at 18 mg/kg/day, iv for 4 days (reference value: 7.3+/-1.0 log10 CFU/g); assay type: functional, Aorta
[28] = AUC in human at 10 mg/kg, iv by HPLC; assay type: ADME, organism-based; design: dose 10 mg/kg, route intravenous; conditions: plasma

CCCCCCCCCC(=O)N[C@@H](Cc1c[nH]c2ccccc12)C(=O)N[C@H](CC(N)=O)C(=O)N[C@@H](CC(=O)O)C(=O)N[C@@H]1C(=O)NCC(=O)N[C@@H](CCCN)C(=O)N[C@@H](CC(=O)O)C(=O)N[C@H](C)C(=O)N[C@@H](CC(=O)O)C(=O)NCC(=O)N[C@H](CO)C(=O)N[C@@H]([C@H](C)CC(=O)O)C(=O)N[C@@H](CC(=O)c2ccccc2N)C(=O)O[C@@H]1C
MIC [1]: 0.5 µg/mL (≈ 0.309 µM)
log10CFU/g [2]: 3.2
AUC [3]: 632 µg·h/mL
log10CFU/g [4]: 0
log10CFU/g [5]: 0
log10CFU/g [6]: 6.3
log10CFU/g [7]: 5.3
log10CFU/g [8]: 1.7
log10CFU/g [9]: 1.7
AUC at 96 h [10]: 719 µg·h/mL
MIC [11]: 2 µg/mL (≈ 1.23 µM)
half-life [12]: 300 min
log10CFU/g [13]: 2.3
MIC [14]: 0.5 µg/mL (≈ 0.309 µM)
log10CFU/g [15]: 2.3
AUC at 96 h [16]: 965 µg·h/mL
log10CFU/g [17]: 0
log10CFU/g [18]: 0
log10CFU/g [19]: 0
log10CFU/g [20]: 1
log10CFU/g [21]: 2.3
log10CFU/g [22]: 2.5
Cmax [23]: 149 µg/mL
log10CFU/g [24]: 2.1
log10CFU/g [25]: 0
log10CFU/g [26]: 0
log10CFU/g [27]: 4.4
AUC [28]: 1040 µg·h/mL
